Measurements as given in ChEMBL document CHEMBL2163267, “Novel N-linked aminopiperidine inhibitors of bacterial topoisomerase type II with reduced pK(a): antibacterial agents with an improved safety profile” (J Med Chem, 2012).
Values after ≈ are worked out from the molar mass of the structure shown.

What was measured:
[1] = Dissociation constant, pKa of the compound by pH metric assay; assay type: physicochemical
In short: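 pH-metric titration on an automated titrator, run in triplicate. Accuracy about 0.02 log units.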

[2] = Half life in Wistar Han rat at 3 mg/kg, iv administered as bolus dose and 10 mg/kg, po; assay type: ADME, organism-based; conditions: in vivo
In short: (§1)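 Single iv dose (3 mg/kg bolus, or 10 mg/kg infusion, per line). Rats in groups of three, bolus via cannulated jugular vein. Male beagle dogs (n = 3), iv as 15 min infusion, sampled 0 to 24 h. Serial whole-blood samples taken at time intervals. Plasma levels measured by LC-MS/MS. Parameters estimated by non-compartmental analysis.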

[3] = Clearance in Beagle dog at 3 mg/kg, iv administered as bolus dose and 10 mg/kg, po; assay type: ADME, organism-based, Canis lupus familiaris; conditions: in vivo
Staphylococcus aureus [4] = assay: Antibacterial activity against methicillin-susceptible Staphylococcus aureus after 18 to 24 hrs by CLSI broth microdilution method; assay type: functional
[5] = AUC in Wistar Han rat at 3 mg/kg, iv administered as bolus dose; assay type: ADME, organism-based; parameters: dose 3 mg/kg, route intravenous; conditions: plasma; in short: as §1
[6] = target: T1, Voltage-gated inwardly rectifying potassium channel KCNH2 (Homo sapiens, UniProt Q12809); assay: Inhibition of human ERG by Ionworks assay
[7] = Oral bioavailability in Beagle dog at 10 mg/kg; assay type: ADME, organism-based, Canis lupus familiaris; conditions: in vivo
In short: (§2)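 Bioavailability from a 10 mg/kg oral dose, by gavage in rats (groups of three) or orally in male beagle dogs (n = 3). Plasma sampled serially over time (dogs 0 to 24 h). Levels measured by LC-MS/MS and referenced to iv dosing. Parameters from non-compartmental analysis.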

[8] = Oral bioavailability in Wistar Han rat at 10 mg/kg; assay type: ADME, organism-based; conditions: in vivo; in short: as §2
[9] = AUC in Beagle dog at 3 mg/kg, iv administered as bolus dose; assay type: ADME, organism-based, Canis lupus familiaris; parameters: dose 3 mg/kg, route intravenous; conditions: plasma
[10] = Fraction unbound in human plasma at 10 uM by equilibrium dialysis method; assay type: ADME, cell-free
In short: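 Equilibrium dialysis. Compound at 10 μM in the plasma (donor) chamber against phosphate buffer, rotated at 37 °C for 16 h. Drug in the plasma and buffer samples quantified by LC-MS/MS after methanol protein precipitation with internal standard. Standard curve 10 nM to 10 μM.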

Escherichia coli = assay: Antibacterial activity against Escherichia coli W3110 after 18 to 24 hrs by CLSI broth microdilution method; assay type: functional
Pseudomonas aeruginosa = assay: Antibacterial activity against Pseudomonas aeruginosa PAO1 after 18 to 24 hrs by CLSI broth microdilution method; assay type: functional
[11] = Octanol-phosphate buffer partition coefficient, log D of the compound at pH 7.4 by shake flask method; assay type: physicochemical
In short: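 Shake-flask partition between n-octanol and 10 mM phosphate buffer at pH 7.4. Shaken 1 h at 1200 rpm to reach equilibrium. Phases analysed by LC/UV, with MS for mass confirmation.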

[12] = Volume of distribution in Wistar Han rat at 3 mg/kg, iv administered as bolus dose and 10 mg/kg, po; assay type: ADME, organism-based; conditions: in vivo; in short: as §1
Cavia porcellus [13] = assay: Cardiotoxicity in iv dosed guinea pig assessed as MAPD90 prolongation at 16 uM free plasma concentration; assay type: toxicity, organism-based; conditions: in vivo
In short: (§3)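 Male guinea pigs anaesthetized with Nembutal, tracheotomized and mechanically ventilated. Compound given iv in two 17 min infusion periods with cardiac pacing. Monophasic action potential recorded continuously and MAPD90 taken. Blood drawn at each dose level for plasma concentration. Vehicle controls run in separate cohorts; n = 6.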

[14] = target: T1, Voltage-gated inwardly rectifying potassium channel KCNH2; assay: Displacement of [3H]-astemizole from human ERG expressed in HEK293 cells after 60 mins by liquid scintillation counter; assay type: cell-based
[15] = Inhibition of Escherichia coli DNA topoisomerase 4 subunit ParC/DNA topoisomerase 4 subunit ParE ATPase activity after 24 hrs by malachite green staining-based colorimetric assay
[16] = Intrinsic clearance in Beagle dog hepatocytes measured per 10^6 cells; assay type: ADME, cell-based, Canis lupus familiaris, Hepatocyte; conditions: read-out: CLH
[17] = Half life in Beagle dog at 3 mg/kg, iv administered as bolus dose and 10 mg/kg, po; assay type: ADME, organism-based, Canis lupus familiaris; conditions: in vivo
[18] = Intrinsic clearance in Wistar Han rat hepatocytes measured per 10^6 cells; assay type: ADME, cell-based, Hepatocyte; conditions: read-out: CLH
[19] = Clearance in Wistar Han rat at 3 mg/kg, iv administered as bolus dose and 10 mg/kg, po; assay type: ADME, organism-based; conditions: in vivo; in short: as §1
[20] = Volume of distribution in Beagle dog at 3 mg/kg, iv administered as bolus dose and 10 mg/kg, po; assay type: ADME, organism-based, Canis lupus familiaris; conditions: in vivo
Streptococcus pneumoniae = assay: Antibacterial activity against penicillin-susceptible Streptococcus pneumoniae D39 after 18 to 24 hrs by CLSI broth microdilution method; assay type: functional
Mus musculus [21] = assay: AUC (infinity) in CD1 mouse infected with methicillin-resistant Staphylococcus aureus ARC 1692 at 40 mg/kg/day, ip; assay type: ADME, organism-based, Plasma; parameters: dose 40 mg/kg/day, time infinity, route intraperitoneal; conditions: in vivo
[22] = Half life in Beagle dog at 10 mg/kg, iv administered as infusion and po; assay type: ADME, organism-based, Canis lupus familiaris; parameters: dose 10 mg/kg, route oral; conditions: in vivo
[23] = AUC in Beagle dog at 10 mg/kg, iv administered as infusion; assay type: ADME, organism-based, Canis lupus familiaris; parameters: dose 10 mg/kg, route intravenous; conditions: plasma; in short: as §1
[24] = Intrinsic clearance in human hepatocytes measured per 10^6 cells; assay type: ADME, cell-based, Hepatocyte; conditions: read-out: CLH
Staphylococcus aureus [25] = assay: Antibacterial activity against community acquired methicillin-resistant Staphylococcus aureus ARC 3189 after 18 to 24 hrs by CLSI broth microdilution method; assay type: functional
In short: (§4)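 CLSI broth microdilution in Mueller Hinton Broth 2. Inocula prepared from blood agar plates grown at 35 °C for 18–24 h. Compound in DMSO, 2% DMSO final, 11 doubling dilutions from 64 to 0.06 μg/mL. Plates read at 620 nm.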

Staphylococcus aureus [26] = assay: Antibacterial activity against vancomycin-resistant Staphylococcus aureus ARC 3186 after 18 to 24 hrs by CLSI broth microdilution method; assay type: functional; in short: as §4
Staphylococcus aureus [27] = assay: Antibacterial activity against methicillin-resistant Staphylococcus aureus ARC 1692 in ABT-treated CD1 mouse neutropenic thigh infection model assessed as reduction in log10 CFU per gram of thigh at 60 mg/kg/day, ip qd starting 2 hrs post-infection measured after 24 hrs; assay type: functional; conditions: route intraperitoneal
Mus musculus [28] = assay: AUC (infinity) in CD1 mouse infected with methicillin-resistant Staphylococcus aureus ARC 1692 at 20 mg/kg/day, ip; assay type: ADME, organism-based, Plasma; parameters: dose 20 mg/kg/day, time infinity, route intraperitoneal; conditions: in vivo
Canis familiaris = assay: Volume of distribution in Beagle dog at 10 mg/kg, iv administered as infusion and po; assay type: ADME, organism-based, Canis lupus familiaris; parameters: dose 10 mg/kg, route oral; conditions: in vivo; in short: as §1
Staphylococcus aureus [29] = assay: Antibacterial activity against hospital acquired methicillin-resistant Staphylococcus aureus ARC 1692 after 18 to 24 hrs by CLSI broth microdilution method; assay type: functional; in short: as §4
Mus musculus [30] = assay: AUC (infinity) in CD1 mouse infected with methicillin-resistant Staphylococcus aureus ARC 1692 at 60 mg/kg/day, ip; assay type: ADME, organism-based, Plasma; parameters: dose 60 mg/kg/day, time infinity, route intraperitoneal; conditions: in vivo
Staphylococcus aureus [31] = assay: Antibacterial activity against methicillin-resistant Staphylococcus aureus ARC 1692 in ABT-treated CD1 mouse neutropenic thigh infection model assessed as reduction in log10 CFU per gram of thigh at 20 mg/kg/day, ip qd starting 2 hrs post-infection measured after 24 hrs; assay type: functional; conditions: route intraperitoneal
Cavia porcellus [32] = assay: Cardiotoxicity in iv dosed guinea pig assessed as change in MAPD90 at 67 uM total plasma concentration; assay type: toxicity, organism-based; conditions: in vivo; in short: as §3
Rattus norvegicus = assay: Volume of distribution in Wistar Han rat at 10 mg/kg, iv administered as infusion and po; assay type: ADME, organism-based; parameters: dose 10 mg/kg, route oral; conditions: in vivo; in short: as §1
[33] = AUC in Wistar Han rat at 10 mg/kg, iv administered as infusion; assay type: ADME, organism-based; parameters: dose 10 mg/kg, route intravenous; conditions: plasma; in short: as §1
Staphylococcus aureus [34] = assay: Antibacterial activity against linezolid-resistant Staphylococcus aureus ARC 3583 after 18 to 24 hrs by CLSI broth microdilution method; assay type: functional; in short: as §4
[35] = Half life in Wistar Han rat at 10 mg/kg, iv administered as infusion and po; assay type: ADME, organism-based; parameters: dose 10 mg/kg, route oral; conditions: in vivo
Staphylococcus aureus [36] = assay: Antibacterial activity against methicillin-resistant Staphylococcus aureus ARC 1692 in ABT-treated CD1 mouse neutropenic thigh infection model assessed as reduction in log10 CFU per gram of thigh at 40 mg/kg/day, ip qd starting 2 hrs post-infection measured after 24 hrs; assay type: functional; conditions: route intraperitoneal

T1 sequence (Q12809 whole entry): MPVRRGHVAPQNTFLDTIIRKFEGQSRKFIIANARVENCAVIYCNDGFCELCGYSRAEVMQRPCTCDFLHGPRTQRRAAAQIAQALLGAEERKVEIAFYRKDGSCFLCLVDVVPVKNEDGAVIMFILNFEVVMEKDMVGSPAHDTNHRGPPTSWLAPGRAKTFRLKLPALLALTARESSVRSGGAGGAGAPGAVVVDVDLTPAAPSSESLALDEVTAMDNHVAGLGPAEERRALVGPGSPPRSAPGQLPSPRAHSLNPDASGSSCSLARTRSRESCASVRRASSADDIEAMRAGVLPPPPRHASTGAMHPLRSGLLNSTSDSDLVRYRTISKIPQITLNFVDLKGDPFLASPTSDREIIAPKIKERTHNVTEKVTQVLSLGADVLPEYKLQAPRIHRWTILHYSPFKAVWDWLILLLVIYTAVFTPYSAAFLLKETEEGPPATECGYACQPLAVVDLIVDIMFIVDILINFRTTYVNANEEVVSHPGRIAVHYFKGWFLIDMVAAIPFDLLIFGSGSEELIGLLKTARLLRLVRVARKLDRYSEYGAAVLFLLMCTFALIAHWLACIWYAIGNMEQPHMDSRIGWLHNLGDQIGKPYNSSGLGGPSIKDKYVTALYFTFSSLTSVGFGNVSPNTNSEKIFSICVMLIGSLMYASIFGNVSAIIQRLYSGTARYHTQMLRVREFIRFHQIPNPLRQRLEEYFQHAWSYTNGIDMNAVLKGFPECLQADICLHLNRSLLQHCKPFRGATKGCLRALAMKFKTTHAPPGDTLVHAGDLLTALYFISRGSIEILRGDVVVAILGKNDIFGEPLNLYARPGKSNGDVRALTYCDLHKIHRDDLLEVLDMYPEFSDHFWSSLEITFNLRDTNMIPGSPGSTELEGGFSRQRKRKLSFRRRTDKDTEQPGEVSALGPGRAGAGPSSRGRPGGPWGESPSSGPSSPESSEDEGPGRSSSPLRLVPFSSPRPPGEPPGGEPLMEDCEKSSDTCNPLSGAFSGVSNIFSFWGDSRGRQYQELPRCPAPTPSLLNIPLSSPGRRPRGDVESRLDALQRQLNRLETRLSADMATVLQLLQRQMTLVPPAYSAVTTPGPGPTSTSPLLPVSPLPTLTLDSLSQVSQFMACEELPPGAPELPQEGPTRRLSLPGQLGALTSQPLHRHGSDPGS

| Compound | pKa [1] | clearance [3] [mL/min/kg] | MIC (Staphylococcus aureus [4]) [µg/mL] | AUC [5] [ng·h/mL] | IC50 [6] [µM] | bioavailability [7] [%] | bioavailability [8] [%] | AUC [9] [ng·h/mL] | fraction unbound at 10 µM [10] | MIC (Escherichia coli) [µg/mL] | MIC (Pseudomonas aeruginosa) [µg/mL] | logD [11] | Vd [12] [L/kg] | IC50 [14] [µM] | IC50 [15] [µM] | hepatocyte CLint [16] [µL/min/1e6 cells] | hepatocyte CLint [18] [µL/min/1e6 cells] | clearance [19] [mL/min/kg] | Vd [20] [L/kg] | MIC (Streptococcus pneumoniae) [µg/mL] | further results |
| --- | --- | --- | --- | --- | --- | --- | --- | --- | --- | --- | --- | --- | --- | --- | --- | --- | --- | --- | --- | --- | --- |
| N#Cc1ccc2ccc(=O)n(CCN3CCC(NCc4cc5c(cn4)OCCO5)CC3)c2c1 | 8.27 | 18 | 0.03 (≈ 0.0673 µM) | 370 | 44 | 72 | 31 | 2600 | 0.28 | 0.5 (≈ 1.12 µM) | > 8 | 0.68 | 21 | 39 | 0.0032 | 1.8 | 42 | 127 | 8 | 0.08 (≈ 0.18 µM) | half-life [2]: 3 h; Activity (Cavia porcellus [13]): > 10%; half-life [17]: 8.4 h |
| COc1ccc2ncc(=O)n(CCN3CCC(NCc4ccc5c(n4)NC(=O)CO5)CC3)c2c1 | 8.42 | 8.5 | 0.03 (≈ 0.0646 µM) | 190 | – | – | – | 6800 | 0.26 | 0.13 (≈ 0.28 µM) | 1 (≈ 2.15 µM) | 0.6 | 23 | – | 0.0022 | < 1 | 26 | 252 | 2 | 0.08 (≈ 0.172 µM) | – |
| N#Cc1ccc2ccc(=O)n(CCN3CC[C@H](NCc4cc5c(cn4)OCCO5)[C@H](F)C3)c2c1 | 7.03 | – | 0.06 (≈ 0.129 µM) | – | 233 | 60 | 18 | – | 0.25 | 4 (≈ 8.63 µM) | > 8 | 0.96 | – | > 200 | 0.048 | 4.5 | 13 | – | – | 0.13 (≈ 0.28 µM) | AUC (Mus musculus [21]): 37 µg/h/mL; half-life [22]: 3.4 h; AUC [23]: 27000 ng·h/mL; hepatocyte CLint [24]: 5.2 µL/min/1e6 cells; MIC (Staphylococcus aureus [25]): 0.06 µg/mL (≈ 0.129 µM); MIC (Staphylococcus aureus [26]): 0.015 µg/mL (≈ 0.0324 µM); log10cfu (Staphylococcus aureus [27]): 1.5; AUC (Mus musculus [28]): 18 µg/h/mL; Vd (Canis familiaris): 1.5 L/kg; MIC (Staphylococcus aureus [29]): 0.125 µg/mL (≈ 0.27 µM); AUC (Mus musculus [30]): 53 µg/h/mL; log10cfu (Staphylococcus aureus [31]): 0.1; Activity (Cavia porcellus [32]): Non-toxic; Vd (Rattus norvegicus): 3 L/kg; AUC [33]: 3100 ng·h/mL; MIC (Staphylococcus aureus [34]): 0.125 µg/mL (≈ 0.27 µM); half-life [35]: 0.9 h; log10cfu (Staphylococcus aureus [36]): 1 |
| N#Cc1ccc2ccc(=O)n(CCN3CC[C@@H](NCc4cc5c(cn4)OCCO5)[C@@H](F)C3)c2c1 | – | – | 0.13 (≈ 0.28 µM) | – | 199 | – | – | – | 0.2 | 4 (≈ 8.63 µM) | > 8 | 0.97 | – | > 200 | 0.06 | – | – | – | – | 0.13 (≈ 0.28 µM) | – |
